Assay results: ChEMBL document CHEMBL5357041, “Discovery of novel β-elemene hybrids with hydrogen sulfide-releasing moiety possessing cardiovascular protective activity for the treatment of atherosclerosis” (RSC Med Chem, 2024)
Each block holds one molecule with its values, some of them ahead of it. Active and inactive are the calls of the source. The calls are words filed in the database; no cut-off is given here.

Assays:
[1] = Cytotoxicity against mouse BMDM cells assessed as cell viability at 50 uM incubated for 24 hrs by MTT assay; format: toxicity, cell-based; conditions: BMDM cells (bone marrow-derived macrophages), read-out: Activity
Outline: (§1)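 Primary bone marrow macrophages taken from 6-week-old male C57 mice and cultured 6–7 days before use. Compounds dosed for 24 h, then MTT added for 4 h and formazan dissolved in DMSO; absorbance read at 570 nm. Triplicate wells; medium-only and untreated-cell controls; mean ± SD, n = 4.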

HUVEC [2] = experiment: Inhibition of H2O2-induced oxidative damage in HUVECs preincubated for 24 hrs followed by H2O2 addition and measured after 2 hrs by MTT method; format: functional, cell-based; conditions: Homo sapiens, time 26.0 hrs
Outline: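 HUVECs were seeded and grown 24 h at 37 °C, 5% CO₂, then given compound (0.5, 5 or 20 μM) for 24 h. Control and model wells received serum-free medium instead. Model and treated wells were then exposed to 1 mM H₂O₂ for 2 h, followed by MTT for 4 h, DMSO, and absorbance at 570 nm. Trolox was the positive control; mean ± SD, n = 5.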

HUVEC [3] = experiment: Cytotoxicity against HUVECs at 0.5 to 200 uM incubated for 24 hrs by MTT assay; format: toxicity, cell-based; conditions: human, dose 0.5-200 µM
Outline: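 HUVECs bought from ATCC; compounds given for 24 h, then MTT (5 mg/mL, 20 μL/well) added for 4 h. Formazan dissolved in DMSO and absorbance read at 570 nm. Medium-only and untreated-cell wells served as controls.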

Thoracic aorta [4] = experiment: Vasodilation activity against KCl-induced Sprague-Dawley rat thoracic aorta vessels contraction at 20 uM; format: functional
Outline: (§2)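 Aortic rings of about 2 mm from anesthetized SD rats mounted in Krebs solution at 37 °C under oxygen, preload 9.8 mN, equilibrated about 1 h. Rings contracted with 25 mM K⁺, then compound added cumulatively. Relaxation (%) = (maximum KCl tension − tension after compound)/(maximum KCl tension − preload). ADT-OH served as control; mean ± SD, n = 4.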

Thoracic aorta [5] = experiment: Vasodilation activity against KCl-induced Sprague-Dawley rat thoracic aorta vessels contraction at 10 uM; format: functional; outline: as §2
Thoracic aorta [6] = experiment: Vasodilation activity against KCl-induced Sprague-Dawley rat thoracic aorta vessels contraction at 5 uM; format: functional; outline: as §2
[7] = Cytotoxicity against mouse BMDM cells assessed as cell viability at 100 uM incubated for 24 hrs by MTT assay; format: toxicity, cell-based; conditions: BMDM cells (bone marrow-derived macrophages), read-out: Activity; outline: as §1
Thoracic aorta [8] = experiment: Vasodilation activity against KCl-induced Sprague-Dawley rat thoracic aorta vessels contraction at 1 uM; format: functional; outline: as §2
Thoracic aorta [9] = experiment: Vasodilation activity against KCl-induced Sprague-Dawley rat thoracic aorta vessels contraction at 40 uM; format: functional; outline: as §2
[10] = Induction of H2S release in phosphate buffer at 100 uM measured upto 150 mins under L-cysteine stimulated condition by microplate reader analysis; conditions: 2.5 h
Outline: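 Compound (100 μM) incubated with 1 mM L-cysteine in phosphate buffer at 37 °C, sampled at 0–150 min. Each sample quenched with zinc acetate and trichloroacetic acid, then N,N-dimethyl-p-phenylenediamine and FeCl₃ in HCl added. Absorbance read at 670 nm after 10 min; H₂S quantified against a NaHS standard curve (5–150 μM).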

RAW264.7 = experiment: Lipid lowering activity in ox-LDL stimulated mouse RAW264.7 cells at 50 uM by oil red O staining based microscopic analysis; format: functional, cell-based
Outline: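 RAW 264.7 cells allowed to adhere 2 h, then exposed to ox-LDL (50 μg/mL) plus compound (50 μM) for 24 h. Cells fixed in 4% paraformaldehyde, stained with oil red O, rinsed in 60% isopropanol and counterstained with hematoxylin. Oil red O-positive area percentage quantified microscopically; ANOVA used.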

SMILES: C=C[C@]1(C)CC[C@@H](C(=C)CO)C[C@H]1C(=C)C
viability at 24 h, 50 µM [1]: 275%
inhibition (HUVEC [2]): Active
Activity (HUVEC [3]): Non-Toxic
Activity (Thoracic aorta [4]): 27.81%
Activity (Thoracic aorta [5]): 5.63%
Activity (Thoracic aorta [6]): 4.63%
viability at 24 h, 100 µM [7]: 281%
Activity (Thoracic aorta [8]): 0.09%
Activity (Thoracic aorta [9]): 53.06%

Activity [10]: 100 µM
SMILES: C=C[C@]1(C)CC[C@@H](C(=C)COC(=O)C(NC(=O)CCC(=O)OCCOc2ccc(-c3cc(=S)ss3)cc2)C(C)CC)C[C@H]1C(=C)C (stereo partly specified)
viability at 24 h, 50 µM [1]: 295%
Activity (Thoracic aorta [4]): 4.83%
Activity (Thoracic aorta [5]): -6.76%
Activity (Thoracic aorta [6]): 3.38%
viability at 24 h, 100 µM [7]: 584%
Activity (Thoracic aorta [8]): 1.7%
Activity (Thoracic aorta [9]): 14.29%

Activity [10]: 20 µM
SMILES: O=C(O)CCCCC1CCSS1 (stereo not drawn) [LIPOIC ACID, ALPHA]

Activity [10]: 100 µM
SMILES: C=C[C@]1(C)CC[C@@H](C(=C)COC(=O)c2ccccc2C(=O)OCCOc2ccc(-c3cc(=S)ss3)cc2)C[C@H]1C(=C)C
viability at 24 h, 50 µM [1]: 349%
inhibition (HUVEC [2]): Active
Activity (HUVEC [3]): Non-Toxic
Activity (Thoracic aorta [4]): 17.46%
Activity (Thoracic aorta [5]): 17%
Activity (Thoracic aorta [6]): 10.01%
Activity (RAW264.7): Active
viability at 24 h, 100 µM [7]: 454%
Activity (Thoracic aorta [8]): -2.99%
Activity (Thoracic aorta [9]): 28.25%

SMILES: C=C[C@]1(C)CC[C@@H](C(=C)C)C[C@H]1C(=C)COC(=O)CCCCC1CCSS1 (stereo partly specified)
viability at 24 h, 50 µM [1]: 157%
Activity (Thoracic aorta [4]): 24.52%
Activity (Thoracic aorta [5]): 20.75%
Activity (Thoracic aorta [6]): -2.4%
viability at 24 h, 100 µM [7]: 336%
Activity (Thoracic aorta [8]): -19.8%
Activity (Thoracic aorta [9]): 17.27%

SMILES: C=C[C@]1(C)CC[C@@H](C(=C)COC(=O)CCCCCC(=O)Oc2ccc(-c3cc(=S)ss3)cc2)C[C@H]1C(=C)C
viability at 24 h, 50 µM [1]: 232%
Activity (Thoracic aorta [4]): 16.08%
Activity (Thoracic aorta [5]): 6.99%
Activity (Thoracic aorta [6]): 6.64%
viability at 24 h, 100 µM [7]: 459%
Activity (Thoracic aorta [8]): -1.15%
Activity (Thoracic aorta [9]): 21.17%

SMILES: C=C[C@]1(C)CC[C@@H](C(=C)COCCCCCCCCOc2ccc(C(N)=S)cc2)C[C@H]1C(=C)C
viability at 24 h, 50 µM [1]: 74.5%
Activity (Thoracic aorta [4]): 12.44%
Activity (Thoracic aorta [5]): 8.86%
Activity (Thoracic aorta [6]): 1.71%
Activity (RAW264.7): Active
viability at 24 h, 100 µM [7]: 27.1%
Activity (Thoracic aorta [8]): -4.54%
Activity (Thoracic aorta [9]): 19.64%

SMILES: C=C[C@]1(C)CC[C@@H](C(=C)COC(=O)CCCCCC(=O)Oc2ccc(C(N)=S)cc2)C[C@H]1C(=C)C
viability at 24 h, 50 µM [1]: 177%
Activity (Thoracic aorta [4]): 4.19%
Activity (Thoracic aorta [5]): 2.67%
Activity (Thoracic aorta [6]): 4.53%
viability at 24 h, 100 µM [7]: 219%
Activity (Thoracic aorta [8]): 1.2%
Activity (Thoracic aorta [9]): 6.38%

SMILES: C=C[C@]1(C)CC[C@@H](C(=C)C)C[C@H]1C(=C)COC(=O)C(NC(=O)CCCCC1CCSS1)C(C)CC (stereo partly specified)
viability at 24 h, 50 µM [1]: 672%
Activity (Thoracic aorta [4]): 5.16%
Activity (Thoracic aorta [5]): -3.6%
Activity (Thoracic aorta [6]): 2.78%
viability at 24 h, 100 µM [7]: 882%
Activity (Thoracic aorta [8]): 1.1%
Activity (Thoracic aorta [9]): 14.67%

SMILES: C=C[C@]1(C)CC[C@@H](C(=C)COC(=O)/C=C\C(=O)OCCOc2ccc(-c3cc(=S)ss3)cc2)C[C@H]1C(=C)C
viability at 24 h, 50 µM [1]: 99%
Activity (Thoracic aorta [4]): 12.57%
Activity (Thoracic aorta [5]): 7.28%
Activity (Thoracic aorta [6]): 1.54%
viability at 24 h, 100 µM [7]: 89.7%
Activity (Thoracic aorta [8]): -4.07%
Activity (Thoracic aorta [9]): 10.78%

SMILES: C=C[C@]1(C)CC[C@@H](C(=C)COC(=O)CCCCCCC(=O)Oc2ccc(-c3cc(=S)ss3)cc2)C[C@H]1C(=C)C
viability at 24 h, 50 µM [1]: 189%
Activity (Thoracic aorta [4]): 7.96%
Activity (Thoracic aorta [5]): 0.55%
Activity (Thoracic aorta [6]): 5.04%
viability at 24 h, 100 µM [7]: 202%
Activity (Thoracic aorta [8]): 12.81%
Activity (Thoracic aorta [9]): 14.68%

SMILES: C=C[C@]1(C)CC[C@@H](C(=C)C)C[C@H]1C(=C)COC(=O)CCC(=O)OCCOc1ccc(-c2cc(=S)ss2)cc1
viability at 24 h, 50 µM [1]: 244%
Activity (Thoracic aorta [4]): 13.2%
Activity (Thoracic aorta [5]): 14.98%
Activity (Thoracic aorta [6]): -8.64%
viability at 24 h, 100 µM [7]: 262%
Activity (Thoracic aorta [8]): 7.47%
Activity (Thoracic aorta [9]): 7.43%
